High-throughput results from PubChem.
Hits are enriched below; roughly 3.7% of the tested compounds scored in any of these assays.
KCNK9 inh: KCNK9 potassium channel inhibitors, primary screen, HEK293 cells, thallium flux | FluxOR thallium flux fluorescence; active compounds read low | B-score at 10 µM | hit rate 1.2% among 310,000 | AID 488922, 2010;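 active means ratio B-score over 3 SD below the library mean, with starting fluorescence within 5 SD of its mean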;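 further: negative B-score means less thallium flux so channel inhibition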
KCNK3 block: human KCNK3 channel inhibitors, primary screen, CHO cells, FluxOR thallium flux, B-score. Potassium channel subfamily K member 3 (Homo sapiens), O14649. FluxOR fluorescence; active compounds read low. B-score at 10 µM. hit rate 0.84% among 340,000. AID 602410, 2012;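 active means B-score under library mean minus 4 SD, starting fluorescence ratio at most library mean plus 5 SD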;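 further: more negative B-score means stronger inhibition of thallium flux through KCNK3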
hERG protect: hERG rescue from dofetilide block, primary screen, cell-based, CHO-hERG, FluxOR thallium flux, dofetilide IC70; dofetilide IC70 present; hit rate 0.51% among 310,000; activation (rescue from dofetilide block), less the hit threshold, % at 10 µM; Voltage-gated inwardly rectifying potassium channel KCNH2 (Homo sapiens), Q12809;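 active means activation above the mean of controls blocked by dofetilide plus 5 SD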;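 further: thallium influx through hERG after potassium depolarization seen as dye fluorescence rise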
Kir21 inh: inhibitors of mouse Kir2.1 inward-rectifier potassium channel. HEK293-Kir2.1, FluxOR thallium flux fluorescence; active compounds read low. B-score at 10 µM. hit rate 0.85% among 310,000. Inward rectifier potassium channel 2 (Mus musculus), P35561. AID 1672, 2009;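 active means fluorescence ratio B-score at or below minus 3 SD of library scores, with starting-brightness B-score within 2 SD, cut at about -4.2 in these data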;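 further: channel flux triggered by added potassium and thallium sulfate stimulus; B-score of peak minus minimum fluorescence over baseline after thallium stimulus; more negative B-score means stronger Kir2.1 block with less thallium influx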
Target sequence (P35561 whole entry, looked up): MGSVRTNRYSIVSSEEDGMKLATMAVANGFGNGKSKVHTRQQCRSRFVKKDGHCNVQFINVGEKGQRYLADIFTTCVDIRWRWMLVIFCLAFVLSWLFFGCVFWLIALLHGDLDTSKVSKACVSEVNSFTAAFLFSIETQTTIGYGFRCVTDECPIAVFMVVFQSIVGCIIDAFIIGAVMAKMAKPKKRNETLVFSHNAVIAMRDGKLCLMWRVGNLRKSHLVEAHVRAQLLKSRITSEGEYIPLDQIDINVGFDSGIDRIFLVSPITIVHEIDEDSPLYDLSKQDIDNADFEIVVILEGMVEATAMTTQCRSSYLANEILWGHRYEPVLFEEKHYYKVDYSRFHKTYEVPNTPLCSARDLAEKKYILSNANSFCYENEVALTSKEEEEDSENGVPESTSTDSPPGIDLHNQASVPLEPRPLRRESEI
KCNQ1 pot: potentiators or activators of KCNQ1 channel, primary screen, cell-based, thallium flux, high-throughput; CHO-K1 KCNQ1, thallium flux FluxOR fluorescence; active compounds read high; B-score at 10 µM; hit rate 0.35% among 310,000; AID 2648, 2010;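 active means fluorescence ratio B-score, a plate-corrected score, at least three library SD, with initial intensity B-score within 5 SD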
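Test system: CHO-K1 cells stably expressing KCNQ1 / Medium: assay buffer / Also added: depolarizing K+/Tl+ stimulus, K2SO4 and Tl2SO4 each 12.5 mM in 5x stock / Incubation: 90 min dye loading and 20 min compound exposure, both at room temperature / Signal: thallium influx via FluxOR fluorescence, kinetic imaging / Evaluation: B score of baseline-normalized fluorescence ratio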
KCNQ1 block: inhibitors of human KCNQ1 channel, primary screen, cell-based, thallium flux, high-throughput; Potassium voltage-gated channel subfamily KQT member 1 (Homo sapiens), P51787; CHO-K1 KCNQ1, FluxOR thallium flux fluorescence; active compounds read high; B-score at 10 µM; hit rate 1.3% among 310,000;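 active means compounds whose thallium flux B-score, printed positive for inhibition, exceeds three library SD while starting fluorescence stays within three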;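 further: channel opened by potassium depolarization with thallium stimulus after 20 min compound exposure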
* = called active by the depositor; i = inactive; . = no result given.

SMILES	KCNK9 inh	KCNK3 block	hERG protect	Kir21 inh	KCNQ1 pot	KCNQ1 block
O=C(c1ccccc1SCc1ccccc1)N1CCCCCC1	i	i	-14.5	-4.5*	i	i
O=C1C(=C(I)I)c2ccccc2-c2ccccc21	.	-9.41*	.	.	.	.
Oc1c(Br)cc(Br)cc1/C=N/c1nc2c(s1)CCCC2	i	i	-28.2	-1.75	13*	i
CCCCOC(=O)C[N+](C)(C)CCOC1CC2CCC1(C)C2(C)C (stereo unspecified)	i	i	-13.2	-0.97	i	7*
CCN(CC)S(=O)(=O)c1cccc(-c2nnc(SCC(=O)c3cc(C)n(C)c3C)o2)c1	i	i	0.9	-0.7	i	i
CSCCC(NC(=O)c1ccccc1Cl)C(=O)NCC(c1ccc(F)cc1)N1CCOCC1 (stereo unspecified)	.	i	.	.	.	.
CCCCCCc1cc2cc(C(=O)Nc3ccccc3OC)c(=O)oc2cc1O	i	i	-4.0	2.07	i	i
CCOC(=O)c1sc(NC(=O)c2cc(-c3ccccc3)nc3ccccc23)c(C#N)c1C	i	i	-35.2	-3.06	i	8*
Cc1ccc(-c2csc(NS(=O)(=O)c3cccc(F)c3)n2)o1	.	i	.	.	.	.
CC(OC(=O)c1cc(-c2cccnc2)nc2ccccc12)C(=O)Nc1ccc2ccccc2c1 (stereo unspecified)	i	i	-17.5	-0.06	i	i
CC(C)(C)c1ccc(CN(Cc2ccccc2)C(c2ccccn2)c2nnnn2C(C)(C)C)cc1 (stereo unspecified)	-7.4*	i	-7.6	-0.78	i	i
O=C1CSC(c2cccnc2)N1Cc1ccc(Cl)cc1Cl (stereo unspecified)	i	i	-3.3	-4.4*	i	i
O=C(COC(=O)CC(c1ccccc1)c1ccccc1)Nc1ccc(F)c(F)c1	i	.	-18.4	-1.1	i	6*
CCOC(=O)c1cnc2cc(F)c(F)cc2c1N1CCN(C)CC1	i	i	-2.5	0.94	i	i
CNc1ccccc1C(=O)OC(C)C(=O)Nc1ccc(Cl)cn1 (stereo unspecified)	i	i	-8.2	0.23	12*	i
Cc1ccc(NC(=O)CCNS(=O)(=O)c2ccccc2F)cc1S(=O)(=O)N1CCOCC1	i	i	-9.2	-0.19	i	i
O=C(COC(=O)Cc1c(F)cccc1Cl)NC(=O)c1ccccc1	i	i	-8.7	0.34	i	i
O=[N+]([O-])c1ccc(SNc2ccccc2)c([N+](=O)[O-])c1	.	i	.	.	.	.
CSC1=C(C#N)C(CC(C)C)C(C(C)=O)=C(C)N1 (stereo unspecified)	i	i	-2.2	-6.47*	i	i
Cc1ccc(Cl)cc1NC(=S)N/N=C/c1cccc2ccccc12	i	i	8.5*	-0.58	11*	i
COc1cc(CNCCc2ccccc2)cc(Br)c1OCC(=O)Nc1ccccc1C	i	i	-32.5	-10.8*	i	9*
O=C(Cc1coc2cc3c(cc12)CCC3)NCC1(N2CCCCC2)CCCCC1	i	i	-4.2	-4.66*	i	i
Cc1ccc(S(=O)(=O)NCCSc2nnnn2-c2ccccc2)cc1	i	i	-0.3	-7.08*	i	i
Cc1c(C(=O)C(=O)NCCCn2ccnc2)c2ccccc2n1C	i	i	-13.8	-0.01	i	i
CCCCCCNC(=O)C(C#N)c1nc2ccccc2nc1N1CCOCC1 (stereo unspecified)	-6.77*	i	-2.3	-0.67	i	7*
SMILES	KCNK9 inh	KCNK3 block	hERG protect	Kir21 inh	KCNQ1 pot	KCNQ1 block
CN(C)C(=O)c1c2c(nc3ccccc13)CCCC2	i	i	8.1*	-0.81	i	i
CCOC(=O)C1=C(C)NC(C)=C(C(=O)OCC)C1C(=O)OCC(=O)NCCc1ccccc1	.	i	.	.	.	.
Cc1ccc(C(=O)NCC2CCCO2)cc1[N+](=O)[O-] (stereo unspecified)	i	i	4.7*	1.18	i	i
CCN(c1ccc(F)cc1)S(=O)(=O)c1cccc2nsnc12	i	i	-4.9	-5.49*	i	i
CCOC(=O)Cn1nc(C)c(NC(=O)c2ccc([N+](=O)[O-])c(C)c2)c1C	i	i	-14.2	-1.93	i	i
Cn1c(NC(=O)c2ccccc2)cc(=O)n(C)c1=O	i	i	-9.2	-0.82	i	i
COc1ccc(CCN(C)C(=O)c2ccc(COc3ccccc3)o2)cc1OC	i	i	-10.9	-5.76*	i	i
Cc1cccc(NC(=O)CCC(=O)c2cccs2)n1	i	i	-11.7	-0.05	i	i
Cc1ccc(OCCCCN2CCC(C)CC2)c(Br)c1	i	i	-11.2	-6.01*	i	i
CN(C)c1ccc(/C=C/c2ccc3ccccc3[n+]2C)cc1	i	i	-26.4	-13.9*	i	9*
Cn1cc(/C=C2\SC(=O)NC2=S)c2ccccc21	i	i	15.9*	-2.13	i	i
CCOc1ccc(-n2cc(-c3ccccc3)c3c(=S)nc[nH]c32)cc1	i	i	-2.4	0.67	39*	i
O=C(O)c1cc2c(ccc3ccccc32)o1	i	i	-4.8	1.69	i	i
O=C(NC(=S)N1CCN(Cc2ccc3c(c2)OCO3)CC1)c1cccc(Br)c1	i	i	25.3*	0.63	29*	i
CCCCN(C(=O)C(C)N1C(=O)c2ccccc2C1=O)c1c(N)n(CC(C)C)c(=O)[nH]c1=O (stereo unspecified)	.	i	.	.	.	.
COC(=O)c1ccc(/C=C/C(=O)OCC(=O)Nc2cc(C)on2)cc1	.	i	.	.	.	.
CCOC(=O)c1c(NC(=O)CSc2nnnn2C)sc(C)c1-c1ccc(C)cc1	-6.63*	i	-13.6	2.34	i	i
CCN(CC)c1ccc(/C=C/c2ccc3ccc(OC)cc3[n+]2CC)cc1	-7.11*	-13.1*	-40.6	-15.9*	i	i
CC1CC(C)(C)N(C(=O)CN2CCN(C)CC2)c2ccccc21 (stereo unspecified)	i	i	-7.4	0.02	i	i
Cc1ccccc1NC1=NC(=S)N(c2ccccc2)C12CCCCC2	i	i	11.9*	0.32	15*	i
COc1ccc(CNC(=O)CN(c2ccc(C)cc2)S(=O)(=O)c2c(C)noc2C)cc1	i	i	-3.6	-0.41	i	i
CCn1c(O)c(N=NC(=O)CNC(=O)c2ccccc2F)c2ccccc21	i	i	-3.7	0.05	i	i
